ROMK primary: human ROMK K+ channel modulation, primary screen; B-score at 10 µM; P48048; AID 1918; hit rate 2% among 130,000; Tet-inducible ROMK, thallium flux fluorescence; actives lie on both sides;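 active means signal ratio slope over the read window, or its plate-corrected B-score, at least 3 SD from the plate mean, either direction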;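 further: B-score of the F/F0 ratio slope over 7 to 12 s after thallium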
Target sequence (P48048 whole entry, looked up): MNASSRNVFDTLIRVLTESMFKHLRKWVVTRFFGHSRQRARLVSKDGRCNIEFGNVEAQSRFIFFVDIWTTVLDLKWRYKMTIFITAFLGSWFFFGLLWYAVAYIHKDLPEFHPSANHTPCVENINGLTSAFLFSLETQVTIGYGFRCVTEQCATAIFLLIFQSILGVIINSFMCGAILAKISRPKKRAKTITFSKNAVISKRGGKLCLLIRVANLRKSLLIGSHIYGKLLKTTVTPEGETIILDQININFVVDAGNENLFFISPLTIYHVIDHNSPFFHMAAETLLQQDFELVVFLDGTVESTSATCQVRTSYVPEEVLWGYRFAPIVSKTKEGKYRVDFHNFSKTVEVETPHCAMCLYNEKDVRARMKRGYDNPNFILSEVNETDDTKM
MT stabilizer: stabilizes microtubules in HeLa cells. hit rate 0.83% among 200,000. HeLa tubulin immunostaining HCS, 24 h; share of cells brighter than vehicle mean+2SD. % tubulin-high responders, % at 10 µM;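 active means plate Z-score above 3 for both tubulin-high and condensed-nucleus cell shares, with cell loss under 80%, at 10 µM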;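 further: anti alpha tubulin signal scored within the nucleus-defined area of each cell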
b-catenin transl: beta-catenin nuclear translocation modulation; AID 1665; nuclear translocation activity, % at 5 µM; hit rate 0.3% among 190,000; HeLa beta-catenin nuclear translocation, immunofluorescence imaging;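 active means nuclear translocation activity above 50% at 5 µM, with a well cell count of 50 or more; inconclusive means wells under 50 cells across six images, flagged as toxic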;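 further: per-cell ratio of nuclear to cytoplasmic median beta-catenin stain intensity; plate controls were DMSO negative control for no effect and GSK-3 inhibitor IX positive control for full effect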
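Test system: HeLa cells, endogenous beta-catenin; Compound: single 5 µM dose plus 0.02–20 µM confirmation series; Times: compound exposure 24 h at 37°C; Signal: fluorescence imaging of beta-catenin antibody stain plus DAPI; Read-out: % activation, nuclear-to-cytoplasmic median beta-catenin signal ratio per cell.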
ROMK hit retest: confirmation of human ROMK potassium channel modulators; shares compounds with ROMK primary; ROMK thallium flux, fluorescence ratio; hits give low values; normalized thallium flux (F/F0 slope) at 10 µM; hit rate 54% among 3,000; AID 1917;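 active means Flux at 10 µM at least 3 SD below or above vehicle control mean in one or both replicates; inconclusive means no clear call, values can overlap the other calls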
Active calls of the source: *. Sampled rows, rich in hits. Any-hit rate of the full collection: about 1.9%.

Results for CCOC(=O)CC1=NN(c2ccccc2)C(=O)/C1=C\c1ccc(OC)cc1OC ?
ROMK primary: 0.24; MT stabilizer: 2; b-catenin transl: 0

Results for CCOc1ccc(N2CC(C(=O)Nc3cccc(S(=O)(=O)NC4=NCCC4)c3)CC2=O)cc1 (configuration not stated) ?
b-catenin transl: 1

How did Cc1cc(C)nc(S/C=C/C(=O)c2ccc(F)cc2)n1 do in these assays?
b-catenin transl: 1

What do the screens show for `Cc1ccc(C(=O)CSc2ccc(-c3cccnc3)nn2)cc1`?
ROMK primary: -0.5; MT stabilizer: 2; b-catenin transl: 1

How did CC(Sc1ccccc1)C(=O)NN=C1CCCCCC1 (configuration not stated) do in these assays?
ROMK primary: -0.73; MT stabilizer: 3; b-catenin transl: 0

Results for O=c1cc(-c2ccc(O)cc2)oc2ccc(O)cc12 ?
ROMK primary: 2.5*; MT stabilizer: 3; b-catenin transl: 4; ROMK hit retest: 0.078

Results for COc1cccc(-c2nn(C)c3sc(C(=O)NCc4ccccn4)cc23)c1 ?
MT stabilizer: 2; b-catenin transl: -1; ROMK hit retest: 0.074

Results for CCOC(=O)c1c(NC(=S)Nc2ccccc2)sc(C)c1C ?
MT stabilizer: 3; b-catenin transl: 0

How did CC(C)N1CCC(=NNc2ccc(S(=O)(=O)N3CCOCC3)cc2[N+](=O)[O-])CC1 do in these assays?
MT stabilizer: 1; b-catenin transl: 3

What do the screens show for `Cc1ccc(-c2cc(=O)c3cc(F)ccc3[nH]2)cc1`?
ROMK primary: 0.96; MT stabilizer: 3

How did C=CCNC(=S)Nc1ccc(N(C)C)cc1 do in these assays?
b-catenin transl: -4

What do the screens show for `CCN(CC)c1ccc(/C=C2\CCC(/C=N/NC(=O)c3ccc(=O)n(C)c3)=C2N2CCOCC2)cc1`?
MT stabilizer: 7; b-catenin transl: -1; ROMK hit retest: 0.053*

What do the screens show for `COc1ccc2c(C#N)c3ccccn3c2c1`?
ROMK primary: -3.1*; MT stabilizer: 3; b-catenin transl: -2; ROMK hit retest: 0.045*

Results for O=c1c2oc3ccccc3c2ncn1Cc1ccc(Cl)cc1 ?
ROMK primary: -0.43; MT stabilizer: 2; b-catenin transl: 2

Results for CN1CCC=C(C(=O)N2c3ccccc3Sc3ccc(Cl)cc32)C1 ?
b-catenin transl: 0

What do the screens show for `COc1ccc2c(c1)c1nc3ccccc3nc1n2Cc1ccc(OC(C)C)c(OC)c1`?
ROMK primary: -3.4*; MT stabilizer: 6; b-catenin transl: 1; ROMK hit retest: 0.057*

Results for CC(=O)Nc1cccc(/C(C)=N\NC(=O)c2ccc(Cn3nc([N+](=O)[O-])c(Cl)c3C)o2)c1 ?
ROMK primary: 0.041; MT stabilizer: 4; b-catenin transl: 1

How did CC(C)Cn1c2c(c(=O)[nH]c1=O)C(C(F)(F)F)(C(F)(F)F)N=C(CCC1CCCCC1)N2 do in these assays?
ROMK primary: -0.18; MT stabilizer: 4; b-catenin transl: -1

What do the screens show for `COc1ccc(CC(=O)N2CCCc3ccccc32)cc1`?
MT stabilizer: 3; b-catenin transl: -1; ROMK hit retest: 0.077

How did COc1ccc(NC(=S)N(CCO)Cc2ccccc2)cc1 do in these assays?
ROMK primary: 0.13; MT stabilizer: 5; b-catenin transl: -3

What do the screens show for `Cc1ccc2oc(=O)n(CCOc3ccccc3)c2c1`?
ROMK primary: -3.5*; MT stabilizer: 1; b-catenin transl: 0; ROMK hit retest: 0.057*

How did CSc1nnc(C)c(=O)n1COC(=O)c1cc(Cl)ccc1[N+](=O)[O-] do in these assays?
ROMK primary: 0.01; MT stabilizer: 3; b-catenin transl: -2

Results for COc1ccc(/C=C/C(=O)Nc2cccc(F)c2)cc1S(=O)(=O)N1CCOCC1 ?
ROMK primary: -0.86; MT stabilizer: 2; b-catenin transl: 2; ROMK hit retest: 0.064*

What do the screens show for `COc1ccc(N(CC(=O)NN=C2CCCCCCC2)S(=O)(=O)c2ccccc2)cc1Cl`?
ROMK primary: -0.42; MT stabilizer: 3

How did COCCn1c(SCC(=O)N2CCCc3ccccc32)nc2ccccc2c1=O do in these assays?
ROMK primary: -2.7*; MT stabilizer: 8; b-catenin transl: -2; ROMK hit retest: 0.063*

Results for COc1cccc(-n2c(CN3CCN(c4ccccc4)CC3)nc3ccc([N+](=O)[O-])cc3c2=O)c1 ?
ROMK primary: 0.74; MT stabilizer: 2; b-catenin transl: 0

What do the screens show for `Cc1cc(OCC(=O)Nc2ccc(F)c(F)c2)nc(C(C)C)n1`?
ROMK primary: 0.32; MT stabilizer: 3; b-catenin transl: -1

Results for CN1C=CC=C/C1=C1\SC(=S)N(N)C1=O ?
ROMK primary: 1.8; MT stabilizer: 4; b-catenin transl: -1

What do the screens show for `NNc1ccc2c(C(F)(F)F)cc(C(F)(F)F)nc2n1`?
ROMK primary: 0.22; MT stabilizer: 2; b-catenin transl: 2

Results for O=C1CC(C(=O)Nc2cccc(F)c2)n2ncnc2N1 (configuration not stated) ?
ROMK primary: -0.91; MT stabilizer: 1; b-catenin transl: -1

Results for Cc1snc(S(=O)(=O)/C(C#N)=N/Nc2ccc(C(F)(F)F)cc2)c1C#N ?
ROMK primary: 3.8*; MT stabilizer: 2; b-catenin transl: -4; ROMK hit retest: 0.1*

What do the screens show for `COc1ccc(OCCSc2nnc(C(C)NC(=O)c3ccccc3F)n2C)cc1` (configuration not stated)?
ROMK primary: -0.01; MT stabilizer: 5; b-catenin transl: -6

How did O=C(CCCN1C(=O)c2cccc3cccc(c23)C1=O)Nc1ccon1 do in these assays?
MT stabilizer: 4; b-catenin transl: -2

Results for Nc1nc(SCC(=O)Nc2ccc(Cl)c(S(=O)(=O)N3CCOCC3)c2)n[nH]1 ?
b-catenin transl: -4

What do the screens show for `COc1ccc(/C(C)=C2\SC(=S)N(CCC(=O)O)C2=O)cc1`?
ROMK primary: 3.1*; MT stabilizer: 1; b-catenin transl: -5; ROMK hit retest: 0.076

How did CSc1ccccc1NC(=O)CN(c1ccccc1Br)S(C)(=O)=O do in these assays?
ROMK primary: -0.98; MT stabilizer: 1; b-catenin transl: -3

What do the screens show for `CC(=O)c1cc(NC(=O)c2ccc(C)cc2)c(=O)oc1/C=C/N(C)C`?
MT stabilizer: 1; b-catenin transl: -3

Results for CC(C)(C)C1CC=C2C(C#N)=C(N)C(C#N)(C#N)C(c3cccs3)C2C1 (configuration not stated) ?
ROMK primary: -3*; MT stabilizer: 2; ROMK hit retest: 0.055*

Results for O=S(=O)(NCc1ccccc1F)NCc1ccccc1F ?
MT stabilizer: 2; b-catenin transl: -3

Results for CCN1CCN(C(=S)NCCc2ccccc2)CC1 ?
MT stabilizer: 3

High-throughput results (PubChem)
